Assays:
[1] = molecular target: Voltage-gated inwardly rectifying potassium channel KCNH2 (Homo sapiens, UniProt Q12809); test: Inhibition of human ERG expressed in CHO cells by automated patch clamp electrophysiology assay
[2] = Antiproliferative activity against human H1299 cells by MTS assay; assay type: functional, cell-based; conditions: NCI-H1299
In short: (§1)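 Monolayer proliferation assay. Cells were seeded at 5000-10000 per well and exposed to eight serial compound dilutions for 72 h. Viability was read by CellTiter-Glo or MTS per the kit protocol, and IC50 was taken from growth curves. Each determination averaged triplicate concentration-inhibition curves. Values are the mean ± standard deviation of two separate determinations.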

Histone deacetylase 1 = Histone deacetylase 1 (Homo sapiens, UniProt Q13547); test: Inhibition of FLAG-tagged HDAC1 expressed in HEK293 cells by fluorescent assay; assay type: cell-based
HCT-116 = test: Antiproliferative activity against human HCT116 cells by MTS assay; assay type: functional, cell-based; in short: as §1
[3] = Association constant, pKa at pH 2 to 12; assay type: physicochemical
Histone deacetylase 3 = Histone deacetylase 3 (Homo sapiens, UniProt O15379); test: Inhibition of FLAG-tagged HDAC3 expressed in HEK293 cells by fluorescent assay; assay type: cell-based
In short: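 HDAC3 immunopurified from 293 cells stably expressing FLAG-tagged enzyme. Substrate bis-Boc-(Ac)Lys-rhodamine 110; its deacetylation releases a fluorophore, read on a fluorometric plate reader.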

Histone deacetylase 4 = Histone deacetylase 4 (Homo sapiens, UniProt P56524); test: Inhibition of HDAC4 expressed in baculovirus system by fluorescent assay
In short: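 HDAC4 purified from a baculovirus expression system. Substrate bis-Boc-(Ac)Lys-rhodamine 110; its deacetylation generates a fluorophore, read on a fluorometric plate reader.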

Histone deacetylase 8 = molecular target: T1, Histone deacetylase 8 (Homo sapiens, UniProt Q9BY41); test: Inhibition of HDAC8 expressed in baculovirus system by fluorescent assay
T1 sequence (Q9BY41 whole entry): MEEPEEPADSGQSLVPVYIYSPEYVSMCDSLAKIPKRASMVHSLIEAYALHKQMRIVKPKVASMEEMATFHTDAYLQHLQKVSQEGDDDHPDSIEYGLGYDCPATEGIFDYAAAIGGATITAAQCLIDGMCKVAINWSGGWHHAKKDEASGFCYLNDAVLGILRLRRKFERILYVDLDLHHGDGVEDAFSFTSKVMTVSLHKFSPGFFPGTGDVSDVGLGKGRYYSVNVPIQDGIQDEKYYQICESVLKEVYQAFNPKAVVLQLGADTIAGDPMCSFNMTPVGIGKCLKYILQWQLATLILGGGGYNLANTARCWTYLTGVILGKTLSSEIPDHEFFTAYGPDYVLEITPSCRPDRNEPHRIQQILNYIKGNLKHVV

Histone deacetylase 2 = Histone deacetylase 2 (Homo sapiens, UniProt Q92769); test: Inhibition of HDAC2 expressed in baculovirus system by fluorescent assay
[4] = molecular target: T2, Protein deacetylase HDAC6 (Homo sapiens, UniProt Q9UBN7); test: Inhibition of FLAG-tagged HDAC6 expressed in HEK293 cells by fluorescent assay; assay type: cell-based
T2 sequence (Q9UBN7 whole entry): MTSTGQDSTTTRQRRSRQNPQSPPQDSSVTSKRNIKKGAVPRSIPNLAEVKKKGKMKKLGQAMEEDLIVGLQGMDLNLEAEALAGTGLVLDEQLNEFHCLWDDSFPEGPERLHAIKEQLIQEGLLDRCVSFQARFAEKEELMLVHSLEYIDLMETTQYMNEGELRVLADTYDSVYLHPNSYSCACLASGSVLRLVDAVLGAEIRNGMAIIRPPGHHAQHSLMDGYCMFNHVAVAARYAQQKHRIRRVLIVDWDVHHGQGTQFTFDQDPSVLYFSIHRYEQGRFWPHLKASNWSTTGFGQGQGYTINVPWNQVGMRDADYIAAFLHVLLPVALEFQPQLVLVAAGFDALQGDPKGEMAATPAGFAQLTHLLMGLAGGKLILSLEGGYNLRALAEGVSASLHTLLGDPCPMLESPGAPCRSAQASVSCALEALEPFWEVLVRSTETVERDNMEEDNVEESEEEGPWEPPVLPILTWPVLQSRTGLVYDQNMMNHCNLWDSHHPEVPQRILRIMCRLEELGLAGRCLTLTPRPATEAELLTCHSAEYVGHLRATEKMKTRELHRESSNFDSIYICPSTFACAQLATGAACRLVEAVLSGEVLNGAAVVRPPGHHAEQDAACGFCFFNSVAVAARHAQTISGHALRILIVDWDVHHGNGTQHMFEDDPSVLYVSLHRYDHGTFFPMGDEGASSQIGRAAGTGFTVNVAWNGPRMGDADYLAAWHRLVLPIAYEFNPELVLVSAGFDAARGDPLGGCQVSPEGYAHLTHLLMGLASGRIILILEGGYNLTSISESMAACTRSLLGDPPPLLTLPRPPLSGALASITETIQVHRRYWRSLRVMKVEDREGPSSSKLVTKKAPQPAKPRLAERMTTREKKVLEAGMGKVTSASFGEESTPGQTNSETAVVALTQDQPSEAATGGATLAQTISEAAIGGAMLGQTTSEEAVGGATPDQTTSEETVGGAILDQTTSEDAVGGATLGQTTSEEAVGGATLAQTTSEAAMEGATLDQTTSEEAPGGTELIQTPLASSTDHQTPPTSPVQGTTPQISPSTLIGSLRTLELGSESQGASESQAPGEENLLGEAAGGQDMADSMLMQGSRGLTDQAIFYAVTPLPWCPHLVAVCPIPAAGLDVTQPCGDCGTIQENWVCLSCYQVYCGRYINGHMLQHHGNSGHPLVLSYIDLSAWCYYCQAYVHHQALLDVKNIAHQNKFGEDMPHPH
In short: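 HDAC6 immunopurified from 293 cells stably expressing the FLAG-tagged isoform. Deacetylation of the bis-Boc-(Ac)Lys-rhodamine 110 substrate releases a fluorophore, read on a fluorometric plate reader.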

Histone deacetylase 1, sequence (Q13547 whole entry): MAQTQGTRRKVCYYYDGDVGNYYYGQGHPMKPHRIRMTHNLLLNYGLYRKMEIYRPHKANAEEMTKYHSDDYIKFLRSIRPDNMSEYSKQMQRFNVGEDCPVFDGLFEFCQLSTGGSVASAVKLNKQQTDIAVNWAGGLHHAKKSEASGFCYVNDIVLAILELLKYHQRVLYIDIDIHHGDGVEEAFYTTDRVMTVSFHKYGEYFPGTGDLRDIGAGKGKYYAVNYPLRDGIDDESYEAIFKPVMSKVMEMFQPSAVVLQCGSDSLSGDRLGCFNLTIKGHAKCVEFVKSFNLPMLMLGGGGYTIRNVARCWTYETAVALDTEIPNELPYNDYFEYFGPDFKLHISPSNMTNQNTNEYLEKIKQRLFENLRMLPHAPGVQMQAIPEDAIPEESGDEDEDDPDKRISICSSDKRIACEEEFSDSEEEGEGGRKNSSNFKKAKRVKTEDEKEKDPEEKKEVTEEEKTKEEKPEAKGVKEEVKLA
Voltage-gated inwardly rectifying potassium channel KCNH2, sequence (Q12809 whole entry): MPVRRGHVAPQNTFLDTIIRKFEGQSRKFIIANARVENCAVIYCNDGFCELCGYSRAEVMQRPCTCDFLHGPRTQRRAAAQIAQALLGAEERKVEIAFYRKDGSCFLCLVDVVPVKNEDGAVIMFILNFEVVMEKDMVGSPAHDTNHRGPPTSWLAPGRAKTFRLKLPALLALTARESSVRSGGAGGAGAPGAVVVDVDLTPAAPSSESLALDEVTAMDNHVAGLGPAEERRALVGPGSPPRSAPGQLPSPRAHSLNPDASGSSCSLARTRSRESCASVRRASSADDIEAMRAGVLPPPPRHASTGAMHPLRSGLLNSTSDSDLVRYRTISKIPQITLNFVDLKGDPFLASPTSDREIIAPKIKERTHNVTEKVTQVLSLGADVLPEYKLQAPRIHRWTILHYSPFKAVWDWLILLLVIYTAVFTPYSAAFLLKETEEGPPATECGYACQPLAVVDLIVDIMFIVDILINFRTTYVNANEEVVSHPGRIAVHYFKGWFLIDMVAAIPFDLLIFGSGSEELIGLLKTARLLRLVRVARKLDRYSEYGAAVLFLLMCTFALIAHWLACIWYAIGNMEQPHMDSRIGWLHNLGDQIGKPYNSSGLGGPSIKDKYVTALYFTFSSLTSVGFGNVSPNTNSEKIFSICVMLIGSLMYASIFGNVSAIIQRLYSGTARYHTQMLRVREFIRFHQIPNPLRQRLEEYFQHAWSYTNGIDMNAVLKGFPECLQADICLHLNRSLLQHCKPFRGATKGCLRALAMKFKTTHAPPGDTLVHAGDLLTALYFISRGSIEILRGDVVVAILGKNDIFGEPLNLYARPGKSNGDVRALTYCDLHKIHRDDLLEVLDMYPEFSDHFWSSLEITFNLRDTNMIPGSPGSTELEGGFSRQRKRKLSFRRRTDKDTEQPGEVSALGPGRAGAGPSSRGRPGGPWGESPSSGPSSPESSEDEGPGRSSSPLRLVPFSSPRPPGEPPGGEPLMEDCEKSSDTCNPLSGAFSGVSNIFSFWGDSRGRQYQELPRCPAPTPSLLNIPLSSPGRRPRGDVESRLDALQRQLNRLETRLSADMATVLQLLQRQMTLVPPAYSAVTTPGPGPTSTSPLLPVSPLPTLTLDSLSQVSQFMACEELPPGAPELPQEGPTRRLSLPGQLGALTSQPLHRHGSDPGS
Histone deacetylase 3, sequence (O15379 whole entry): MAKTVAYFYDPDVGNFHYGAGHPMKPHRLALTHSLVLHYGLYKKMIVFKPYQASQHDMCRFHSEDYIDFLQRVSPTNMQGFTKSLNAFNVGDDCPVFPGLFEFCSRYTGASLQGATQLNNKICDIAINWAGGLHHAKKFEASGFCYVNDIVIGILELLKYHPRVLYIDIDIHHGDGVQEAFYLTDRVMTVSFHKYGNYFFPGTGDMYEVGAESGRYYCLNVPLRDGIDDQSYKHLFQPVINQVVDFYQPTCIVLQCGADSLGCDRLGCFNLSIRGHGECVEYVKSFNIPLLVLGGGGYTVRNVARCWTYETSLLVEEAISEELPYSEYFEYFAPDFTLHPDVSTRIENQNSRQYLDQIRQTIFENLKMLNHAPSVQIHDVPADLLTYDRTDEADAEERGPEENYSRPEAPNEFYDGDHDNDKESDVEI
Histone deacetylase 2, sequence (Q92769 whole entry): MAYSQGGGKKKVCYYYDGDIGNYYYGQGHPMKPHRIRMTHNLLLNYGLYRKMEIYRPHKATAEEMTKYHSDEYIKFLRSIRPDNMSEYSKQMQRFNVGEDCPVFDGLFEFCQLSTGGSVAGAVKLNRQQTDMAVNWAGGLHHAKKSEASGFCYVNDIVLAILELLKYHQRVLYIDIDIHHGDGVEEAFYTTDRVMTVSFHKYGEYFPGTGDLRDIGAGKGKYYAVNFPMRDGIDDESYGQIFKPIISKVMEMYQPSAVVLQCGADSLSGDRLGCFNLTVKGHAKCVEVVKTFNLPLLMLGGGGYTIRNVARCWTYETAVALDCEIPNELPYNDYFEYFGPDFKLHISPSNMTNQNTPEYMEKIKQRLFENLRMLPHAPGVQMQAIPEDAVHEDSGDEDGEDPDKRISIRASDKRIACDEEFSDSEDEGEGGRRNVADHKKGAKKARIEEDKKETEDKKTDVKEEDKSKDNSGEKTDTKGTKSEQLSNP
Histone deacetylase 4, sequence (P56524 whole entry): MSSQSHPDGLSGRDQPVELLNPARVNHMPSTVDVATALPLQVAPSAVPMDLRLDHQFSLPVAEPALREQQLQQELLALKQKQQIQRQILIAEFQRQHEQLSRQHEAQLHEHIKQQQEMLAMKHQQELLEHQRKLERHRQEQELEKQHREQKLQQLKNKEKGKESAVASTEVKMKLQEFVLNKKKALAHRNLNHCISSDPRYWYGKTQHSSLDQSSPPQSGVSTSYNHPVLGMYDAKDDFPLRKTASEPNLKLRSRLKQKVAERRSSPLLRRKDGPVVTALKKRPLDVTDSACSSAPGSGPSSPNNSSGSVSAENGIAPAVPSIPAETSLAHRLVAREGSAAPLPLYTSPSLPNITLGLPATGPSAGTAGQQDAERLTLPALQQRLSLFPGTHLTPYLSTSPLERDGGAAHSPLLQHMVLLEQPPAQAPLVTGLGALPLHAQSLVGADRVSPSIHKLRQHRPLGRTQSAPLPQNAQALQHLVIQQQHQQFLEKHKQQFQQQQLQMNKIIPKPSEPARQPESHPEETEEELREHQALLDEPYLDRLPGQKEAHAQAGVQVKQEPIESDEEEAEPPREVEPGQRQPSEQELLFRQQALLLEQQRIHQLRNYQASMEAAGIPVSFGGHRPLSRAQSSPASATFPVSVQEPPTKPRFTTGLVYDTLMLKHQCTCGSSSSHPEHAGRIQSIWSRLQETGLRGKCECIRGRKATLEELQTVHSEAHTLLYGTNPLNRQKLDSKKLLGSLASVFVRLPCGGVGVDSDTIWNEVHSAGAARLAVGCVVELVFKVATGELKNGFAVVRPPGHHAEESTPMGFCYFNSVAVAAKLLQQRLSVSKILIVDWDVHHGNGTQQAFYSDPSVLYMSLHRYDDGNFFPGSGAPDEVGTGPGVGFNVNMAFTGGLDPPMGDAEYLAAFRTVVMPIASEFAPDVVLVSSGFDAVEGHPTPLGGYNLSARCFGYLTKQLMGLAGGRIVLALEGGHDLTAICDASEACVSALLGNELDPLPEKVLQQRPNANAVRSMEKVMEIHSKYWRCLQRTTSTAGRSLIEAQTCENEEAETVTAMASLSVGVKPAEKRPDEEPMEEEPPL

Compound	IC50 [1]	IC50 [2]	IC50 (Histone deacetylase 1)	IC50 (HCT-116)	pKa [3]	IC50 (Histone deacetylase 3)	IC50 (Histone deacetylase 4)	IC50 (Histone deacetylase 8)	IC50 (Histone deacetylase 2)	IC50 [4]
Cc1[nH]c2ccccc2c1CCN1Cc2ccc(/C=C/C(=O)NO)cc2C1	4800 nM	232 nM	27 nM	41 nM	–	–	–	–	–	–
Cc1[nH]c2ccccc2c1CCN1CCc2ccc(/C=C/C(=O)NO)cc2CC1	3200 nM	> 1000 nM	76 nM	545 nM	–	–	–	–	–	–
Cc1[nH]c2ccccc2c1C1CCCN(Cc2ccc(/C=C/C(=O)NO)cc2)C1 (configuration not stated)	27600 nM	31 nM	5 nM	5.6 nM	7.8	–	–	–	–	–
Cc1[nH]c2ccccc2c1C1CCN(Cc2ccc(/C=C/C(=O)NO)cc2)C1 (configuration not stated)	13400 nM	14 nM	2.8 nM	3.2 nM	–	–	–	–	–	–
Cc1[nH]c2ccccc2c1CC1CCCCN1Cc1ccc(/C=C/C(=O)NO)cc1 (configuration not stated)	–	153 nM	24 nM	27 nM	–	–	–	–	–	–
Cc1[nH]c2ccccc2c1CCN1CCCC1c1ccc(/C=C/C(=O)NO)cc1 (configuration not stated)	19400 nM	4.3 nM	–	1 nM	–	–	–	–	–	–
Cc1[nH]c2ccccc2c1CCN1CCc2cc(/C=C/C(=O)NO)ccc2C1	–	725 nM	41 nM	119 nM	–	–	–	–	–	–
CC(C)(C)c1[nH]c2ccccc2c1[C@H]1CCCN(Cc2ccc(/C=C/C(=O)NO)cc2F)C1	–	5.4 nM	–	0.8 nM	–	9 nM	28 nM	217 nM	31 nM	118 nM
O=C(/C=C/c1ccc(CN2CCCC(c3c[nH]c4ccccc34)C2)c(F)c1)NO (configuration not stated)	–	3520 nM	136 nM	332 nM	–	–	–	–	–	–
O=C(/C=C/c1ccc(CN2CCCC(c3c(-c4ccccc4)[nH]c4ccccc34)C2)c(F)c1)NO (configuration not stated)	–	106 nM	16 nM	11 nM	7.4	–	–	–	–	–
CC(C)(C)c1[nH]c2ccccc2c1C1CCCN(Cc2ccc(/C=C/C(=O)NO)cc2F)C1 (configuration not stated)	–	20 nM	–	3.8 nM	7.3	–	–	–	–	–
CC(C)(C)c1[nH]c2ccccc2c1[C@@H]1CCCN(Cc2ccc(/C=C/C(=O)NO)cc2F)C1	–	443 nM	–	143 nM	–	21 nM	38 nM	364 nM	48 nM	110 nM
CC(C)(C)c1[nH]c2ccccc2c1C1CCCN(Cc2ccc(/C=C/C(=O)NO)cc2Cl)C1 (configuration not stated)	9900 nM	60 nM	–	5.2 nM	7.4	–	–	–	–	–
Cc1[nH]c2ccccc2c1CCN1CCc2ccc(/C=C/C(=O)NO)cc2C1	2700 nM	165 nM	13 nM	42 nM	–	–	–	–	–	–
O=C(/C=C/c1ccc(CN2CCCC(c3c[nH]c4ccccc34)C2)cc1)NO (configuration not stated)	–	141 nM	11 nM	25 nM	7.3	–	–	–	–	–
O=C(/C=C/c1ccc(CN2CCCC(c3c(-c4ccccc4)[nH]c4ccccc34)C2)cc1)NO (configuration not stated)	–	31 nM	11 nM	6.9 nM	7.7	–	–	–	–	–
CC(C)(C)c1[nH]c2ccccc2c1C1CCCN(Cc2ccc(/C=C/C(=O)NO)cc2)C1 (configuration not stated)	13500 nM	6.3 nM	–	0.9 nM	7.8	–	–	–	–	–
O=C(/C=C/c1ccc(CN(CCO)CCc2c[nH]c3ccccc23)cc1)NO [DACINOSTAT]	–	161 nM	–	13 nM	–	–	–	–	–	–
